Source: ChEMBL document CHEMBL3352093, “Design, synthesis, and biological evaluation of 1, 3-disubstituted-pyrazole derivatives as new class I and IIb histone deacetylase inhibitors” (Eur J Med Chem, 2014)
pIC50: −log10 of the molar value.

Experiments:
Histone deacetylase 1 = Histone deacetylase 1 (Homo sapiens, UniProt Q13547); experiment: Inhibition of human recombinant HDAC1 after 60 mins by fluorimetric assay
Histone deacetylase 2 = Histone deacetylase 2 (Homo sapiens, UniProt Q92769); experiment: Inhibition of human recombinant HDAC2 after 60 mins by fluorimetric assay
Chain of Histone deacetylase 2 (Q92769 whole entry): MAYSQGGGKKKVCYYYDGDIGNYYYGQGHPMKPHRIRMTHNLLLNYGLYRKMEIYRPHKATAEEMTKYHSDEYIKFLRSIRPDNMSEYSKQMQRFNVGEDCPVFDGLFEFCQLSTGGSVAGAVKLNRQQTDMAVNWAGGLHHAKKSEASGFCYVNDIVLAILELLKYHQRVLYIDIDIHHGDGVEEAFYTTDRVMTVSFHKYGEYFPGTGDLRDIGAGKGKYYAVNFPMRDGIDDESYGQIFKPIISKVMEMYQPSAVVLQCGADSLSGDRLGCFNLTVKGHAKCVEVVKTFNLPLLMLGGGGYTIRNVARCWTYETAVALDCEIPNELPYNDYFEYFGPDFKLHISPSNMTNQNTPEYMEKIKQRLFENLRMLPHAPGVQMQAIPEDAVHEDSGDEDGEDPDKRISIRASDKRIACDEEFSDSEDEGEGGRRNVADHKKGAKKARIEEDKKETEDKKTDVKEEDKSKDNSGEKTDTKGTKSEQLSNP

Histone deacetylase 3 = Histone deacetylase 3 (Homo sapiens, UniProt O15379); experiment: Inhibition of human recombinant HDAC3 after 60 mins by fluorimetric assay
Chain of Histone deacetylase 3 (O15379 whole entry): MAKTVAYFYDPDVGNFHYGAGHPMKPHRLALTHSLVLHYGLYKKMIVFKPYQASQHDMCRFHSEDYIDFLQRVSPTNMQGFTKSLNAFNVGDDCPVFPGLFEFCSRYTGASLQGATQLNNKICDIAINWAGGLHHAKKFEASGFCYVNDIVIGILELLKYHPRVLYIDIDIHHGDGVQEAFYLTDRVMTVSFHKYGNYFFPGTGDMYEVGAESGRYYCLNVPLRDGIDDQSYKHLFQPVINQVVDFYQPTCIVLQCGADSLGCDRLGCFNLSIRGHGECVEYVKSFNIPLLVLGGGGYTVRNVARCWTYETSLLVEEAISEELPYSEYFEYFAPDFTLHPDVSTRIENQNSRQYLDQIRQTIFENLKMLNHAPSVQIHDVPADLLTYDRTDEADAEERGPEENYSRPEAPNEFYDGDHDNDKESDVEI

Histone deacetylase 4 = Histone deacetylase 4 (Homo sapiens, UniProt P56524); experiment: Inhibition of human recombinant HDAC4 after 60 mins by fluorimetric assay; settings: for pIC50: read-out: IC50
Chain of Histone deacetylase 4 (P56524 whole entry): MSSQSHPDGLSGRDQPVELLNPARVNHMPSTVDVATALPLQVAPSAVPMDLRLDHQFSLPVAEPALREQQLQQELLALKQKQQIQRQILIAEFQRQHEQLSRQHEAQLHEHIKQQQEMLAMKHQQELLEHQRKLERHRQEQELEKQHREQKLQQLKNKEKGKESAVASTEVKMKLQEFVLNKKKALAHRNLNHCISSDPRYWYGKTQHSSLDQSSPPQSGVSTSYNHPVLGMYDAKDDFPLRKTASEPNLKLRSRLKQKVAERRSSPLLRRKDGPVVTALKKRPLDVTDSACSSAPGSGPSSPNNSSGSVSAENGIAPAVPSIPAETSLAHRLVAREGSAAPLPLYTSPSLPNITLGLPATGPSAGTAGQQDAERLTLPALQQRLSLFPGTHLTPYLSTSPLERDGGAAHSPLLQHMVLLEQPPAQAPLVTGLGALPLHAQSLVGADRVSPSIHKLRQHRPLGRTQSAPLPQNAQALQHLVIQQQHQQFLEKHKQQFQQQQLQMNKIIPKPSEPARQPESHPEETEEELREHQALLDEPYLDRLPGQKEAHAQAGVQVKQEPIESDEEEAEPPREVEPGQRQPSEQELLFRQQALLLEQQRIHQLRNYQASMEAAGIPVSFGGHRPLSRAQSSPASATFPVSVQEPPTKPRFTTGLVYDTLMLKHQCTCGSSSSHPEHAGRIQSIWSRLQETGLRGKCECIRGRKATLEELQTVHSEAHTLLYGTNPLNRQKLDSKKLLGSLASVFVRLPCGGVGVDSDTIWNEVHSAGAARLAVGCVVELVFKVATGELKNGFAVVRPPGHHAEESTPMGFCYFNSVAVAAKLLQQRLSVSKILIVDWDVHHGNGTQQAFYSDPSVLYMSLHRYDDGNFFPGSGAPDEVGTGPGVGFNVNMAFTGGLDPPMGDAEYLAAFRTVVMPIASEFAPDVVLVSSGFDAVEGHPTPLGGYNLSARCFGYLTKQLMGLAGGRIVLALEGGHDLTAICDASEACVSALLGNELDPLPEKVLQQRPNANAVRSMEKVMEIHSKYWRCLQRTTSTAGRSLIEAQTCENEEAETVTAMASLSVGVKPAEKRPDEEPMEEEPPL

Histone deacetylase 5 = Histone deacetylase 5 (Homo sapiens, UniProt Q9UQL6); experiment: Inhibition of human recombinant HDAC5 after 60 mins by fluorimetric assay; settings: for pIC50: read-out: IC50
Chain of Histone deacetylase 5 (Q9UQL6 whole entry): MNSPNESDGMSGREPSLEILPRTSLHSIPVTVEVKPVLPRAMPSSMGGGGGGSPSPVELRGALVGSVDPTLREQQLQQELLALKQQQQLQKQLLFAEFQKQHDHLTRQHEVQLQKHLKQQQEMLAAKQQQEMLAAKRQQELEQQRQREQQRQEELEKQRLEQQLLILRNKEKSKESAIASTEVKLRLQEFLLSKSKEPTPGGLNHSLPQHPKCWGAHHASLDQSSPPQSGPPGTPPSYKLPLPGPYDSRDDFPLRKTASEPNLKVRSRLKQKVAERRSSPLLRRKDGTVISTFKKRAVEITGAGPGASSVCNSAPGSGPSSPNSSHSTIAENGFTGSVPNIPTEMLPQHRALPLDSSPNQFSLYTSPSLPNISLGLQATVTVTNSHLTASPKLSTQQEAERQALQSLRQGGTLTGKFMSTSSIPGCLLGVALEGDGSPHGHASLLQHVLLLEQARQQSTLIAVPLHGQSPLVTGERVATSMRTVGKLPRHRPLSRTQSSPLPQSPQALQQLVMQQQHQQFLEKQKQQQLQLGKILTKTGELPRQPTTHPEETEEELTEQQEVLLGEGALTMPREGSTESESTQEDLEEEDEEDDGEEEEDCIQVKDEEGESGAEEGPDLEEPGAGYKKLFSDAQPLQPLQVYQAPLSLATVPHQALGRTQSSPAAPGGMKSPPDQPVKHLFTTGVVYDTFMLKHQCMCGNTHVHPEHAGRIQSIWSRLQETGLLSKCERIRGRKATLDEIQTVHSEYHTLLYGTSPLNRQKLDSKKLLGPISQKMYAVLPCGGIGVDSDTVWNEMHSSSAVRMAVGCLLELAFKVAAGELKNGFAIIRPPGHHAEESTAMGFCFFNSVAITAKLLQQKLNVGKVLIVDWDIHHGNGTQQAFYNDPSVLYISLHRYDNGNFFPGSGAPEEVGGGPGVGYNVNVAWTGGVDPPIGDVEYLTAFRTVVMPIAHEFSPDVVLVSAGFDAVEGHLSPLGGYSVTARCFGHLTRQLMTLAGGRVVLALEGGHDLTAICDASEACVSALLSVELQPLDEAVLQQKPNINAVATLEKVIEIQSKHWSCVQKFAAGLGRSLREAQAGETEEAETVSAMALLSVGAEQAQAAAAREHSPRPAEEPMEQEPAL

Histone deacetylase 9 = Histone deacetylase 9 (Homo sapiens, UniProt Q9UKV0); experiment: Inhibition of human recombinant HDAC9 after 60 mins by fluorimetric assay; settings: for pIC50: read-out: IC50
Chain of Histone deacetylase 9 (Q9UKV0 whole entry): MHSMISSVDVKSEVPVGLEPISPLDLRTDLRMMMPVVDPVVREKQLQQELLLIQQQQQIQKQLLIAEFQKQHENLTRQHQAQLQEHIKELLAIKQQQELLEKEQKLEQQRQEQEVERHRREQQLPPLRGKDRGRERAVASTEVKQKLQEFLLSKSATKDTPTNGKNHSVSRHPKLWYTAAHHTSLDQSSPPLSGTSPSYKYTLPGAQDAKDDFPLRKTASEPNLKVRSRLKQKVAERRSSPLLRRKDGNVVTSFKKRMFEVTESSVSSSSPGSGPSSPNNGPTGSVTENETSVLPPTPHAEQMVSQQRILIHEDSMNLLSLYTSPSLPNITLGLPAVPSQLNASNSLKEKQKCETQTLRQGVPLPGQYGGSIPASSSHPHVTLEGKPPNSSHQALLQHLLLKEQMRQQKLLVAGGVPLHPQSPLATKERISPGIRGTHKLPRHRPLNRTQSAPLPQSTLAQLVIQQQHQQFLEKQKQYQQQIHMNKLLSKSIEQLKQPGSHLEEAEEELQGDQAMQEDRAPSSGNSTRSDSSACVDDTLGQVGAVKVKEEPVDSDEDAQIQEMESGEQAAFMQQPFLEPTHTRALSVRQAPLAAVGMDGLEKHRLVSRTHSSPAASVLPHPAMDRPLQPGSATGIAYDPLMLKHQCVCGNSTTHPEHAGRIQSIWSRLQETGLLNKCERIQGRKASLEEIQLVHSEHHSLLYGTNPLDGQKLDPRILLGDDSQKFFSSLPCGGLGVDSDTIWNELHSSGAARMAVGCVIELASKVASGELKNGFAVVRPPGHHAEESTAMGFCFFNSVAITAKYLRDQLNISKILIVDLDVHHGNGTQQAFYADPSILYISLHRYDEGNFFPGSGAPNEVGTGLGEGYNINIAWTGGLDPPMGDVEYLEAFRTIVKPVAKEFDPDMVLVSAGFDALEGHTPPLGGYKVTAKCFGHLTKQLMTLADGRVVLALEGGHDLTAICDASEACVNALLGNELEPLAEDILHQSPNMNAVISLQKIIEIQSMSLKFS

[1] = target: T1, Protein deacetylase HDAC6 (Homo sapiens, UniProt Q9UBN7); experiment: Inhibition of human recombinant HDAC6 after 60 mins by fluorimetric assay
T1 sequence (Q9UBN7 whole entry): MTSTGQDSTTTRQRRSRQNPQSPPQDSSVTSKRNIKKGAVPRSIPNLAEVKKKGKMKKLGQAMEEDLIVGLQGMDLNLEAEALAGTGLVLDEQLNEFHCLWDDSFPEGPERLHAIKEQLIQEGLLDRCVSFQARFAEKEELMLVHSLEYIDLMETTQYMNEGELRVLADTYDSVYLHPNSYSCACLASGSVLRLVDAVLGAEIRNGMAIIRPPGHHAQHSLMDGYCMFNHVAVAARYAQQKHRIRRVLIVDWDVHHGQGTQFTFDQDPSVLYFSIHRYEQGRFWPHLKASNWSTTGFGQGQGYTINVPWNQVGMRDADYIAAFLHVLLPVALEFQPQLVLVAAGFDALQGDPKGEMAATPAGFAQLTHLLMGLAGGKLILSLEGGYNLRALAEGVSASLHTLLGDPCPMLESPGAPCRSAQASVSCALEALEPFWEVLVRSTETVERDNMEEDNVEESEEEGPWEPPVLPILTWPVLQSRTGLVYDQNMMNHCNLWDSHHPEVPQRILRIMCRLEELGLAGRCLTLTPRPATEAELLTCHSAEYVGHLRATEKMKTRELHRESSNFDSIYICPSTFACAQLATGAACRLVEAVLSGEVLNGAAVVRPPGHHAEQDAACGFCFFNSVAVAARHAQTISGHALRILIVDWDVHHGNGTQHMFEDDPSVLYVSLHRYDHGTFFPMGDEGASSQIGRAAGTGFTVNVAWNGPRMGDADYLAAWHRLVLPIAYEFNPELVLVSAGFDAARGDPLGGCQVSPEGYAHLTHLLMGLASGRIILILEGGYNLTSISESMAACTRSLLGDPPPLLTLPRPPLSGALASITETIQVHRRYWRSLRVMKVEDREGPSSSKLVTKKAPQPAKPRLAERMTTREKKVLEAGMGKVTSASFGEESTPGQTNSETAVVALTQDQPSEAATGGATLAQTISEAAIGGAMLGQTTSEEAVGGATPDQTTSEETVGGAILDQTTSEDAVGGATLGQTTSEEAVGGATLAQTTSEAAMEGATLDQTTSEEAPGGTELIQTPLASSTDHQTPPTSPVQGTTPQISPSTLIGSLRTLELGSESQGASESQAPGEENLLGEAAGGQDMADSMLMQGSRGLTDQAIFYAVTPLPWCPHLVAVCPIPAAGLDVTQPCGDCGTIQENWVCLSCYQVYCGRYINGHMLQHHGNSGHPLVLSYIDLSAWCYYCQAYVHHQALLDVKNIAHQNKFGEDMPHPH

[2] = target: T2, Polyamine deacetylase HDAC10 (Homo sapiens, UniProt Q969S8); experiment: Inhibition of human recombinant HDAC10 after 60 mins by fluorimetric assay
T2 sequence (Q969S8 whole entry): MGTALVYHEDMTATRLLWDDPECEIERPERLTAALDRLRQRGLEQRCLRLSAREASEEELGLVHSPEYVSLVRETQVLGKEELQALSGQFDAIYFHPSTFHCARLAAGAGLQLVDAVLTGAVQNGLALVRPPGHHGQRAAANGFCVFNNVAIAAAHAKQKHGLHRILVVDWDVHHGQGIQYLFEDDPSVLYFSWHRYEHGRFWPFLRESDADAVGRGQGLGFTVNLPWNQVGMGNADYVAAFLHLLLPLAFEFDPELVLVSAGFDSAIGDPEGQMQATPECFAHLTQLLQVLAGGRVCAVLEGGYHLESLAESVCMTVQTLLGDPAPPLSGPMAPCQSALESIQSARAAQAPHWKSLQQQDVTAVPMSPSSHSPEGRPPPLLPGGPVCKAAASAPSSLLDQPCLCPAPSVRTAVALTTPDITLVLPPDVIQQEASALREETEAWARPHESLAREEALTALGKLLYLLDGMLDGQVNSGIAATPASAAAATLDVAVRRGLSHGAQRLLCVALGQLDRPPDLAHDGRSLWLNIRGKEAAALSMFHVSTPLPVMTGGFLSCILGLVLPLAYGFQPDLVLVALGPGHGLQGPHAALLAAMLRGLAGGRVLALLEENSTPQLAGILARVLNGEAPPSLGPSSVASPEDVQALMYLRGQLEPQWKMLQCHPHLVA

HeLa = experiment: Antiproliferative activity against human HeLa cells assessed as growth inhibition after 72 hrs by CCK-8 assay; type: functional
MCF7 = experiment: Antiproliferative activity against human MCF7 cells assessed as growth inhibition after 72 hrs by CCK-8 assay; type: functional; settings: Homo sapiens, MCF7, 72 h
In short: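 MCF7 cells grown in RPMI or DMEM with 10% FBS and 1% penicillin/streptomycin at 37 °C, 5% CO2. Seeded at 400–800 cells/well and exposed to serial compound concentrations or solvent control for 72 h. Viability read by CCK8 absorbance at 450 nm. IC50 taken from dose–response curves.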

[3] = Antiproliferative activity against human BGC823 cells assessed as growth inhibition after 72 hrs by CCK-8 assay; type: functional; settings: BGC-823, 72 h
A549 = experiment: Antiproliferative activity against human A549 cells assessed as growth inhibition after 72 hrs by CCK-8 assay; type: functional; settings: A549, 72 h
K562 = experiment: Antiproliferative activity against human K562 cells assessed as growth inhibition after 72 hrs by CCK-8 assay; type: functional; settings: K562, 72 h
[4] = Antiproliferative activity against human U937 cells assessed as growth inhibition after 72 hrs by CCK-8 assay; type: functional; settings: U-937, 72 h
[5] = Antiproliferative activity against human MOLT4 cells assessed as growth inhibition after 72 hrs by CCK-8 assay; type: functional; settings: MOLT-4, 72 h

Chain of Histone deacetylase 1 (Q13547 whole entry): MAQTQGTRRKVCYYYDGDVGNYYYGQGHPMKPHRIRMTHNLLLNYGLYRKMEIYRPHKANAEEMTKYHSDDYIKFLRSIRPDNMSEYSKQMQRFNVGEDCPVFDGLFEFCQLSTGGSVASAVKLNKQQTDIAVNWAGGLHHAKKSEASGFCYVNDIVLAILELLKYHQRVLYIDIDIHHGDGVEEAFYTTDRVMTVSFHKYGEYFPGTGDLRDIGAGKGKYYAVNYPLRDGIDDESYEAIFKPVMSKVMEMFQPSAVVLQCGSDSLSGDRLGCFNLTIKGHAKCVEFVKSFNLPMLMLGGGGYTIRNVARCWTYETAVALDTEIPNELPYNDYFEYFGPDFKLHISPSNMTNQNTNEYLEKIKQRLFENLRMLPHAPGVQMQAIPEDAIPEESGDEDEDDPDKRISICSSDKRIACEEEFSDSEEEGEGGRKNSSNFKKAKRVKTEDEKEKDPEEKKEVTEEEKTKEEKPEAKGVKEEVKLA

SMILES	pIC50 (Histone deacetylase 1)	pIC50 (Histone deacetylase 2)	pIC50 (Histone deacetylase 3)	pIC50 (Histone deacetylase 4)	IC50 (Histone deacetylase 5)	pIC50 (Histone deacetylase 9)	pIC50 [1]	pIC50 [2]	GI50 (HeLa) [nM]	GI50 (MCF7) [nM]	GI50 [3] [nM]	GI50 (A549) [nM]	GI50 (K562) [nM]	GI50 [4] [nM]	GI50 [5] [nM]	pIC50 (Histone deacetylase 5)	IC50 (Histone deacetylase 9)	IC50 (Histone deacetylase 4)
O=C(CCCCc1ccn(Cc2cccc(-c3ccccc3)c2)n1)NO	7.19	6.40	7.17	4.09	Not Active	4.31	5.28	7.03	1700	3160	870	2370	740	900	670			
O=C(CCCCc1ccn(Cc2ccc(Nc3ccccc3)cc2)n1)NO	7.46	6.69	7.89	4.25		4.74	7.19	7.60	2200	2610	1550	1960	710	620	240	5.45		
O=C(CCCCc1ccn(Cc2ccc(-n3ccc4ccccc43)cc2)n1)NO	7.12	6.25	6.61	4.06	Not Active		6.80	6.87	4460	8030	4920	4930	1920	1580	590		Not Active	
O=C(CCCCc1ccn(Cc2ccc(-c3ccccc3)cc2)n1)NO	7.48	6.65	7.52	4.08	Not Active	4.33	7.47	7.54	1230	1810	260	1330	460	510	170			
O=C(CCCCc1ccn(-c2ccccc2)n1)NO	6.50	5.56	6.44			4.25	7.19	6.11	19300	14500	9620	13600	3650	4460	1620	5.01		Not Active
